Reference: ChEMBL document CHEMBL1795256, “Synthesis and biological evaluation of novel aliphatic amido-quaternary ammonium salts for anticancer chemotherapy: part I” (2011)
Activity calls are given as the source filed them. The calls are words filed in the database; no cut-off is given here.

How the values were obtained:
NCI-H23 = test: Growth inhibition of human NCI-H23 cells by sulforhodamine B assay; assay type: functional
PC-3 = test: Growth inhibition of human PC3 cells by sulforhodamine B assay; assay type: functional
NUGC-3 = test: Growth inhibition of human NUGC3 cells by sulforhodamine B assay; assay type: functional
ACHN = test: Growth inhibition of human ACHN cells by sulforhodamine B assay; assay type: functional
[1] = molecular target: Rho-related GTP-binding protein RhoB (Homo sapiens) (UniProt P62745); test: Transactivation of RhoB expressed in human HeLa cells at 5 uM by dual renilla/firefly luciferase reporter assay; assay type: cell-based
Outline: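 HeLa cells at 75–90% confluence were transiently cotransfected with a pGL2 firefly luciferase plasmid driven by the RhoB promoter (empty pGL2 vector as comparison) plus pRL-SV40 Renilla luciferase. Luciferase activity was measured after compound exposure in a dual-luciferase reporter read-out.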

MDA-MB-231 = test: Growth inhibition of human MDA-MB-231 cells by sulforhodamine B assay; assay type: functional
HCT-15 = test: Growth inhibition of human HCT15 cells by sulforhodamine B assay; assay type: functional

Sequence of Rho-related GTP-binding protein RhoB (Homo sapiens) (P62745 whole entry): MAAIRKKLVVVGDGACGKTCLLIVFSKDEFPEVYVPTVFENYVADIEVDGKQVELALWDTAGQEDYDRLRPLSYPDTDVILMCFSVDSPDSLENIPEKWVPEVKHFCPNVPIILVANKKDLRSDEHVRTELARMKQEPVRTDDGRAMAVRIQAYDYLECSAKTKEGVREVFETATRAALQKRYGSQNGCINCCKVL

SMILES | GI50 (NCI-H23) | GI50 (PC-3) | GI50 (NUGC-3) | GI50 (ACHN) | Activity [1] | GI50 (MDA-MB-231) | GI50 (HCT-15)
CCCCCCCCCCCCCCCC(=O)N1CC[N+](C)(C)CC1 | 2340 nM | 480 nM | 290 nM | 1040 nM | Active | 1440 nM | 580 nM
C=CC[N+]1(C)CCN(C(=O)CCCCCCCCCCCCCCC)CC1 | inactive | inactive | inactive | inactive | Active | inactive | inactive
CCCCCCCCCCCCCCCCCCCCCC(=O)N1CC[N+](C)(CC)CC1 | 2600 nM | 850 nM | 1220 nM | 1900 nM | – | 2010 nM | 1690 nM
CCCCCCCCCCCCCCCCCCCC(=O)N1CC[N+](C)(C)CC1 | 1740 nM | 310 nM | 420 nM | 1390 nM | Active | 1630 nM | 540 nM
CCCCCCCCCCCCCCCCCCOP(=O)([O-])OC1CC[N+](C)(C)CC1 [PERIFOSINE] | 4210 nM | 440 nM | 540 nM | 4560 nM | – | 2860 nM | 1250 nM
CCCCCCCCCCCC(=O)N1CC[N+](C)(C)CC1 | inactive | 580 nM | 1730 nM | inactive | inactive | 3530 nM | inactive
C=CC[N+]1(C)CCN(C(=O)CCCCCCCCCCCCCCCCCCCCC)CC1 | 3070 nM | 960 nM | 1530 nM | 2370 nM | – | 3160 nM | 2130 nM
C=CC[N+]1(CC)CCN(C(=O)CCCCCCCCCCCCCCCCCCCCC)CC1 | 3940 nM | 1470 nM | 1540 nM | 3380 nM | Active | 2530 nM | 2780 nM
CCCCCCCCCCCCCCCC(=O)N1CC[N+](C)(Cc2ccccc2)CC1 | 2050 nM | 510 nM | 1000 nM | 1980 nM | – | 1450 nM | 5060 nM
CCCCCCCCCCCCCCCCCCCCCC(=O)N1CC[N+](C)(C)CC1 | 3000 nM | 990 nM | 1150 nM | 2390 nM | inactive | 3510 nM | 2410 nM
CCCCCCCCCCCCCCCCCC(=O)N1CC[N+](C)(C)CC1 | 2700 nM | 530 nM | 560 nM | 2740 nM | – | 1620 nM | 810 nM
CCCCCCCCCC(=O)N1CC[N+](C)(C)CC1 | inactive | inactive | inactive | inactive | inactive | inactive | inactive
CCCCCCCCCCCCCCCCCCCCCC(=O)N1CC[N+](C)(Cc2ccccc2)CC1 | 2950 nM | 1240 nM | 1900 nM | 4740 nM | – | 1980 nM | 2530 nM
CCCCCCCCCCCCCCCC(=O)N1CC[N+](C)(CC)CC1 | 3650 nM | 800 nM | 580 nM | 1890 nM | – | 2050 nM | 1800 nM
C=CC[N+]1(CC)CCN(C(=O)CCCCCCCCCCCCCCC)CC1 | 880 nM | 370 nM | 270 nM | 500 nM | Active | 680 nM | 1330 nM
CCCCCCCCCCCCCC(=O)N1CC[N+](C)(C)CC1 | 1580 nM | 290 nM | 560 nM | 1010 nM | Active | 890 nM | 850 nM
CCCCCCCCCCCCCCCC(=O)N1CC[N+](CC)(Cc2ccccc2)CC1 | 1760 nM | 550 nM | 460 nM | 920 nM | – | 1160 nM | inactive
CCCCCCCCCCCCCCCCCCCCCCCC(=O)N1CC[N+](C)(C)CC1 | inactive | 4790 nM | inactive | inactive | inactive | inactive | inactive
